In the library only some 1.3% were active in any assay of this set; here they are far more common.
GSK3 alpha inh = human GSK-3 alpha kinase inhibition | P49840 | ADP-Glo luminescence, 60 min | inhibition, % at 10 µM | 320,000 compounds, 0.1% hits | AID 2650;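 active = more than half of replicates show inhibition above 20%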;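 note: GST-tagged GSK-3 alpha with peptide substrate and 25 µM ATP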
LANA-H2B inh = blocks KSHV LANA binding to histone H2A/H2B. Q9QR71. cell-free LANA-H2A/H2B peptide, fluorescence polarization. inhibition, % (no concentration beside the values). 320,000 compounds, 0.6% hits; in the data active = inhibition mostly above about 10%, no sharp cut-off; inactive = mostly below about 6.7%
Lipid droplet = hepatic lipid droplet formation modulation; 240,000 compounds, 0.4% hits; inhibition, % at 6.5 µM; AML12 mouse hepatocytes, oleate lipid droplets, BODIPY imaging; AID 1656;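 active = lipid droplet intensity inhibited by at least 50%, with more than 500 cells counted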
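Assay system: AML12 mouse liver cells | Compound dosing: One dose, 6.5 µM compound | Read-out basis: Droplet intensity reduction, % inhibition | Measured by: Fluorescence imaging, 20x objective, two fields per well | Schedule: Overnight treatment with compound plus oleate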
STK33 inh = human STK33 kinase inhibition | Q9BYT3 | inhibition, % at 10 µM | AID 2661 | 320,000 compounds, 0.073% hits | purified STK33, MBP phosphorylation, ADP-Glo luminescence;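 active = inhibition at or above 25%, using the most active replicate where run in duplicate; inactive = inhibition below 25%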
Target sequence (Q9BYT3 whole entry, looked up): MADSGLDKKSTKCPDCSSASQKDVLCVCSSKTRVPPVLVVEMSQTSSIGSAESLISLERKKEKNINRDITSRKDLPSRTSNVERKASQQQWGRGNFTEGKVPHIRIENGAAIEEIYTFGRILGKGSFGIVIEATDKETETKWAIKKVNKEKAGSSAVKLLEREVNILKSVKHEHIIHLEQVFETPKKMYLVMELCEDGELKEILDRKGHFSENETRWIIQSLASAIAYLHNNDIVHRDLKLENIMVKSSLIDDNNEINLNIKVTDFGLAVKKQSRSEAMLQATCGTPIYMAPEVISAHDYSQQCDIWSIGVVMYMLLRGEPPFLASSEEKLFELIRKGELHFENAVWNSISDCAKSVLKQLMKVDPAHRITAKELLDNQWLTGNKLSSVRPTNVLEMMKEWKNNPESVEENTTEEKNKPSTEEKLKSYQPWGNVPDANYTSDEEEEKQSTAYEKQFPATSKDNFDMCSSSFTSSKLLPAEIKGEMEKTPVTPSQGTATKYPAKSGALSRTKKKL
GSK3B inh = human GSK3beta kinase inhibition. P49841. GST-GSK3beta kinase, ADP-Glo luminescence, 60 min; hits give low values. activity score (negative = inhibition), % at 10 µM. 300,000 compounds, 0.038% hits. AID 2097;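 active = more than half of replicate wells score below -50%, meaning over 50% inhibition versus plate controls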
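Assay system: GST-tagged human GSK3beta kinase, cell-free; Input: 1.6 ng GSK3beta; Medium: Tris/MgCl2 kinase buffer; Timing: 60 min enzyme reaction, room temperature; Signal: ADP-Glo luminescence quantifying ADP generated by kinase; Evaluation: score relative to plate controls; Benchmarks: DMSO neutral wells and GW8510 at 20 µM as positive.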
H9c2 TAG inh = triacylglycerol accumulation inhibition. H9c2 cells, Nile Red lipid (TAG) fluorescence; cells loaded with 200 µM oleic acid. inhibition, % at 12.5 µM. 230,000 compounds, 0.66% hits;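 active = pattern-corrected inhibition of lipid staining of at least 50% with the nuclear-stain viability signal not falling by more than 50%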
A number is an active result; . = inactive; / = no result given; + = active, no number; ! = not confirmed by another sample.

SMILES	GSK3 alpha inh	LANA-H2B inh	Lipid droplet	STK33 inh	GSK3B inh	H9c2 TAG inh
Cn1c(=O)c(=O)n(C)c2cc(N3CCOCC3)c(NS(=O)(=O)c3ccc(F)c(Cl)c3)cc21	.	.	.	.	.	/
O=C(CSC1=NCCS1)NC(NC(=O)CSC1=NCCS1)c1ccccc1	.	16	.	.	.	.
CC(=O)C[C@@H](O)CC(=O)[C@H]1OC(=O)[C@H](C)C/C=C\Cc2ccccc21	.	.	/	.	/	.
Cc1c(CNC2CCC(C)CC2)c(C(=O)O)c(C)n1Cc1ccccc1 (centres undefined)	.	.	.	.	.	/
CN(C)S(=O)(=O)c1cccc(NC(=O)CCc2c[nH]c3ccccc23)c1	.	+	.	.	.	.
COc1ccc(OC)c(-c2oc3ccccc3c(=O)c2O)c1	.	3.4	.	.	.	.
CCOC(=O)c1c(NC(=O)CCS(=O)(=O)c2ccccc2)sc2c1CCN(C)C2	.	52.6	.	.	.	.
Cn1nc(C(F)(F)F)cc1-c1ccc(/C=C(\C#N)C(=O)c2ccccc2)s1	.	20	.	.	.	.
FC(F)(F)c1cc(CCN2CCNC[C@@H]2CC2CCCCC2)cc(C(F)(F)F)c1	.	.	/	.	/	137
O=C(N/N=C/c1ccccc1O)c1ccncc1	.	.	/	.	.	.
Cc1csc(N2CCCC2c2nc3cc(Cl)c(N4CCCCC4)cc3n2CCOCCO)n1 (centres undefined)	.	.	/	.	.	.
Cc1ccc(S(=O)(=O)NCCCCCC(N)=O)cc1	.	.	.	.	.	.
COn1c(C)c(C(C)=O)c2c3no[n+]([O-])c3ccc21	.	.	/	.	.	/
O=C(CCSCc1ccc(Cl)cc1)NCc1cccnc1	.	+	.	.	.	.
O=C(CCNC(=O)C1CCN(S(=O)(=O)c2ccccc2)CC1)NCCc1ccc(Cl)cc1	.	.	.	.	.	/
CCOC(=O)CSc1ccc2nnc(-c3cccs3)n2n1	61.0	.	.	.	-61.1	.
NS(=O)(=O)c1cc2c(cc1Cl)NC=NS2(=O)=O	.	13	.	.	.	.
O=C(CSc1nnc(CCc2nc3ccccc3[nH]2)n1-c1ccccc1)NCc1ccco1	.	.	.	.	.	.
Cc1cn([C@H]2C[C@H](N=[N+]=[N-])[C@@H](CO)O2)c(=O)[nH]c1=O	.	15!	.	.	.	.
COc1cc(/C=C/C(=O)O)ccc1O	.	.	/	.	.	/
COc1ccc(/C=N/Nc2cc(N3CCOCC3)ncn2)c(OC)c1	.	.	.	.	.	/
CNC(=S)Nc1cccc(-c2cnc3ccccc3n2)c1	.	.	.	26	.	/
CC(C)C(O)(C#CCN1CCCCC1)c1ccccc1 (centres undefined)	.	.	.	.	.	/
N#Cc1ccc(C2=CC(=O)C[C@H](c3ccc4c(c3)OCO4)C2)cc1	.	.	/	.	/	/
COC(=O)c1ccc(NC(=O)COc2ccc([N+](=O)[O-])cc2)cc1	.	20	.	.	.	.
SMILES	GSK3 alpha inh	LANA-H2B inh	Lipid droplet	STK33 inh	GSK3B inh	H9c2 TAG inh
N#CC1=C(N)C(C#N)(C#N)[C@H](c2ccoc2)[C@H]2CN(Cc3ccccc3)CC=C12	.	23	.	.	.	.
COc1cccc(/C=C/C(=O)OCC(=O)c2ccccc2)c1OC	.	.	/	.	/	.
COc1cc(/C=C/C(=O)CC(=O)/C=C/c2ccc(O)c(OC)c2)ccc1O	.	.	.	64	.	.
NC(=O)c1ccc(-n2nnnc2Oc2ccccc2C(=O)N2CCOCC2)cc1	.	.	.	.	.	.
O=C(NC1CCCCC1)N1CCN(S(=O)(=O)c2ccc(F)cc2)CC1	.	17	.	.	.	.
O=C(Nc1ccc([N+](=O)[O-])cc1)C(c1ccccc1)c1ccccc1	/	/	/	/	/	.
O=C(COc1cccnc1[N+](=O)[O-])Nc1ccc(F)cc1	.	.	/	.	/	.
COc1ccc(C)cc1NC(=O)C(Sc1nnc(Nc2cc(C)ccc2OC)s1)c1ccccc1 (centres undefined)	.	.	73	.	.	.
COc1ccccc1NS(=O)(=O)c1ccc(O)c(C(N)=O)c1	.	.	.	.	.	.

Screens deposited in PubChem BioAssay by several laboratories.
